Screens: PubChem, Sanford-Burnham Center for Chemical Genomics
SENP8 block-1: SENP8 protease inhibitors, primary screen, biochemical, luminescence. 1.2% of 330,000 active. inhibition, % at 10 µM. AID 2540, 2010. Sentrin-specific protease 8 (Homo sapiens), Q96LD8. purified SENP8, Z-RLRGG-aminoluciferin cleavage; in the data active means inhibition above about 50%
SENP8 block-2: human SENP8 protease inhibitors, primary screen, biochemical, fluorescence, Nedd8 protein substrate, uHTS | Sentrin-specific protease 8 (Homo sapiens), Q96LD8 | inhibition, % at 20 µM | recombinant SENP8 | 0.64% of 360,000 active; in the data active means inhibition mostly above about 40%, no sharp cut-off; inactive means mostly below about 27%
NRP1-CendR mod: modulators of CendR peptide binding to NRP-1, primary screen, biochemical, fluorescence polarization, uHTS | Neuropilin-1 (Homo sapiens), O14786 | FAM-RPARPAR peptide binding to NRP-1 | inhibition, % at 25 µM | 0.85% of 360,000 active | AID 602438, 2012;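 active means inhibition or corrected inhibition above about 18%, plus a signal ratio from 0.5 to 1.5, limit read from the data, passing the limit was not always enough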
SENP1 FRET inh: human SENP1 catalytic domain inhibitors, primary screen, biochemical, FRET, uHTS; recombinant SENP1 catalytic domain, CyPet-SUMO1-YPet FRET cleavage; inhibition, % at 10 µM; 0.21% of 360,000 active; AID 624204, 2012;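 active means inhibition at least 30% at 10 µM, raw YFP signal under a set limit, fluorescence ratio 0.5 to 1.5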;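 further: 0% = enzyme with DMSO and 100% = no enzyme wells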
Target sequence (Q9P0U3 419-644 limits assumed): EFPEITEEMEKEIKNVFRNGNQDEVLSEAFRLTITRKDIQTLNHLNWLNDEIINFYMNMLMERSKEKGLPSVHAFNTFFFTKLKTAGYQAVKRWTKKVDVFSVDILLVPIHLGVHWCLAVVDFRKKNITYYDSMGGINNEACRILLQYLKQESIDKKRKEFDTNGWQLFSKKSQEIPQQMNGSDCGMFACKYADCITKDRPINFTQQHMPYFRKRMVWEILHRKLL
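Test system: recombinant human SENP1 catalytic domain, His6-tagged / Medium: pH 8 Tris buffer with EDTA, NaCl, BME, BSA, NP40, catalase / Also added: SUMO1 FRET substrate flanked by Cypet and Ypet, 25 nM / Times: 50 min reaction at room temperature / Signal: FRET, CFP and YFP emission / Control set: no-enzyme low control and enzyme-plus-DMSO high control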
SENP7 inh: SENP7 protease inhibitors, primary screen, biochemical, luminescence, uHTS. Sentrin-specific protease 7 (Homo sapiens), Q9BQF6. recombinant SENP7, Z-RLRGG-aminoluciferin luminescence, 40 min. inhibition, % at 5 µM. 1.5% of 330,000 active;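 active means inhibition above about 50% at the single test dose, limit read from the data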;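 further: plate controls were DMSO with enzyme for no effect and no enzyme buffer wells for full effect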
Target sequence (Q9BQF6 706-1050 limits assumed): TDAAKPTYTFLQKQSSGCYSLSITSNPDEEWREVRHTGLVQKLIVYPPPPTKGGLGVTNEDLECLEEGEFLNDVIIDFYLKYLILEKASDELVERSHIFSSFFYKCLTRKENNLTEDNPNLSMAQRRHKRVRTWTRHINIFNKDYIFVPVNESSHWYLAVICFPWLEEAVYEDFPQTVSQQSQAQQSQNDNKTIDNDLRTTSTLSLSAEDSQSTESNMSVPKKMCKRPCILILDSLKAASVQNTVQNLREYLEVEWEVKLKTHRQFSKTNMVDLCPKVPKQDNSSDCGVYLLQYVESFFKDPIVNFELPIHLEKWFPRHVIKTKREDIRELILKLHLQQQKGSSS
SENP6 inh: SENP6 protease inhibitors, primary screen, biochemical, luminescence, uHTS | 1.8% of 330,000 active | inhibition, % at 10 µM | Recombinant SENP6 catalytic domain, aminoluciferin luminescence;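 active means inhibition above about 50% at the single tested dose, limit read from the data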;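 further: plate controls were DMSO wells with enzyme for no effect and DMSO wells lacking enzyme for full effect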
SENP8 conf: SENP8 protease inhibitors, retest, confirmation, biochemical, luminescence, single concentration. shares compounds with SENP7 inh. Recombinant SENP8, Z-RLRGG-aminoluciferin luminescence, 60 min. inhibition, % at 12.5 µM. 40% of 6,200 active. AID 488912, 2010;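 active means mean inhibition across replicates above about 50%, limit read from the data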
SENP6 conf: SENP6 protease inhibitors, confirmation, biochemical, luminescence, single concentration; recombinant SENP6, Z-RLRGG-aminoluciferin luminescence; shares compounds with SENP7 inh; 58% of 6,200 active; inhibition, % at 12.5 µM
SENP7 conf: SENP7 protease inhibitors, retest, confirmation, biochemical, luminescence, single concentration | recombinant SENP7, Z-RLRGG-aminoluciferin luminescence, 40 min | AID 488917, 2010 | 69% of 6,200 active | shares compounds with SENP7 inh | inhibition, % at 12.5 µM
Casp3 SENP sel: caspase-3 protease inhibitors, confirmation, selectivity assay for SENP inhibitor project, biochemical, single concentration; shares compounds with SENP7 inh; purified caspase-3, Z-DEVD-aminoluciferin luminescence, 60 min; inhibition, % at 12.5 µM; 60% of 6,200 active;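 active means mean inhibition above about 50%, limit read from the data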;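 further: plate controls were enzyme with DMSO for no effect and wells without caspase-3 for full effect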
SENP luc ctr: luminescence interference (SENP counter-screen); AID 488919; inhibition, % at 12.5 µM; shares compounds with SENP7 inh; 39% of 6,200 active; Pre-incubated SENP8/Z-RLRGG-aminoluciferin, luciferase luminescence interference;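 active means mean inhibition above about 50% when retested at one dose, limit read from the data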;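 further: plate controls were DMSO wells with completed reaction for no effect and substrate without enzyme for full effect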
Active calls of the source: *; nt = no result given. A selection: hits, their analogues and other compounds. The true share with any hit is near 3.3%.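 How the source made its calls, unless noted: active means mean inhibition above about 50% in the one-dose retest (limit read from the data); inactive means the rest.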

SMILES	SENP8 block-1	SENP8 block-2	NRP1-CendR mod	SENP1 FRET inh	SENP7 inh	SENP6 inh	SENP8 conf	SENP6 conf	SENP7 conf	Casp3 SENP sel	SENP luc ctr
CC(=O)Nc1nc2cc3c(cc2s1)OCCO3	61*	4	-14	-3	79*	77*	78*	76*	94*	89*	74*
Clc1ccc(-c2nnc(-c3ccccc3)o2)c(Cl)c1	90*	-6	-5	1	97*	96*	85*	87*	95*	88*	47
CCc1c(OC(C)=O)c2ccccc2n(C)c1=O	3	10	9	3	2	-9	nt	nt	nt	nt	nt
O=C(Nc1c(Cl)cccc1Cl)c1cc(-c2ccco2)on1	5	-2	2	0	-2	-24	nt	nt	nt	nt	nt
CC1(/[N+]([O-])=C/c2cccc(Cl)c2)CCCCC1=O (stereo unspecified)	-6	16	4	1	1	-5	nt	nt	nt	nt	nt
[O-]/C(=C(\C(=S)Nc1cccc2ccccc12)[n+]1ccccc1)c1ccc(OC(F)F)cc1	nt	-202	1	-39	nt	nt	nt	nt	nt	nt	nt
COc1ccccc1-c1nnc(SCC(=O)NC2CCCCC2)n1N	-2	3	-12	2	12	5	nt	nt	nt	nt	nt
Cc1c(C(=O)O)[nH]c2c1C(=O)CC(c1ccc(Cl)cc1)C2 (stereo unspecified)	5	8	-9	0	90*	-7	7	5	-2	-2	-5
O=C(Nc1ccccc1)O/N=C/c1ccccc1Cl	26	14	-14	-1	56*	39	60*	53*	77*	35	53*
O=C(Nc1ccccn1)c1onc2c1CCCC2	84*	10	-1	1	94*	87*	9	90*	100*	95*	83*
COc1ccc2c(c1OC)C(=O)OC2Nc1nc(-c2ccc(-c3ccccc3)cc2)cs1 (stereo unspecified)	69*	-308	-41	0	63*	83*	51*	49	56*	38	74*
Nc1[nH]n(-c2ccccc2)c(=O)c1N=Nc1ccccc1[N+](=O)[O-]	2	11	13	-1	61*	-54	19	16	9	7	-1
Cc1ccc(NC(=O)c2sc3ccccc3c2Cl)nc1	63*	4	-7	-6	93*	72*	3	2	0	8	-2
Cc1cccc(C)c1NC(=O)C(c1ccnc2ccccc12)n1c(=O)c(-c2ccco2)nc2ccccc21 (stereo unspecified)	nt	-396	-68	-42	nt	nt	nt	nt	nt	nt	nt
CS/C(N)=N/N=C/c1cc(C)ccc1O	54*	17	11	-2	63*	-2	39	60*	85*	64*	66*
O=C(ONc1ccc(N=NC(=O)c2ccccc2O)cc1)c1ccccc1	85*	32	-3	2	56*	91*	26	27	24	85*	7
COc1ccccc1-c1cccc(-c2nc(C(=O)N3CCCCC3)cc3c2[C@@H](CCO)N(S(=O)C(C)(C)C)C3)c1 (stereo partly specified)	nt	12	4	3	nt	nt	nt	nt	nt	nt	nt
Cc1ccc(CCN2CC(C(=O)NCc3ccc4c(c3)OCO4)CC2=O)cc1 (stereo unspecified)	2	22	6	1	0	67*	10	4	2	2	5
O=C(O)c1ccc(N/N=C/c2ccc(-c3cc(Cl)ccc3Cl)o2)cc1	53*	-452	8	-36	-5	76*	-4	85*	86*	2	29
Nc1ccc(C#Cc2ccc3sc4ccccc4c(=O)c3c2)cc1	2	-35	9	-3	11	38	nt	nt	nt	nt	nt
COc1ccc(-c2csc(Nc3ncccc3C)n2)cc1	92*	11	-15	1	93*	100*	95*	97*	102*	87*	92*
COc1ccc(/C=C/C(=O)Nc2ccccc2C(=O)O)cc1	93*	-4	-8	1	96*	95*	97*	97*	100*	96*	96*
Cc1ccccc1S(=O)(=O)NC(=O)C1(C)CCN1C(=O)Cc1cccs1 (stereo unspecified)	nt	27	-10	0	nt	nt	nt	nt	nt	nt	nt
Cc1ccc(S(=O)(=O)n2c(N)nc3ccccc32)cc1	0	22	4	0	0	-6	nt	nt	nt	nt	nt
N/C(=N\OC(=O)c1ccccc1Cl)c1cccnc1	41	11	-13	1	57*	65*	56*	54*	82*	79*	64*
SMILES	SENP8 block-1	SENP8 block-2	NRP1-CendR mod	SENP1 FRET inh	SENP7 inh	SENP6 inh	SENP8 conf	SENP6 conf	SENP7 conf	Casp3 SENP sel	SENP luc ctr
Cc1ccc2nc(-c3ccccn3)oc2c1	63*	-417	-4	2	81*	83*	9	71*	95*	89*	44
COc1ccc(C(=O)Nc2ccc(NC(=O)c3ccco3)cc2)cc1	1	7	2	-1	7	-22	nt	nt	nt	nt	nt
N/C(=N\OC(=O)c1ccc2ccccc2c1)c1ccccc1Cl	68*	0	1	1	78*	73*	82*	81*	94*	71*	83*
COCCSc1nnc(NC(=O)c2ccco2)s1	-8	-15	-1	2	92*	-14	-2	-3	-3	19	4
O=C(OCc1ccc(Cl)c(Cl)c1)c1ccc[nH]1	47	15	2	-1	33	59*	54*	51*	82*	26	71*
COc1cc(Cl)c(CNC[C@H]2O[C@@H](n3cnc4c(=O)[nH]c(N)nc43)[C@H](O)[C@@H]2O)c(Cl)c1O	nt	24	-6	-2	nt	nt	nt	nt	nt	nt	nt
